Assay results: paper PMC12096016 (Protein Science : A Publication of the Protein Society, 2025)
Substitutions are numbered along the chain they refer to. “Also recorded” adds a separate entry of the source.

Columns and labels:
[1] = molecular target: T1, apo‐EntB (wild‐type EntB) (Escherichia coli, UniProt P0ADI4); test: Fluorescence anisotropy binding assay, wild-type EntB
T1 sequence (P0ADI4 1-285): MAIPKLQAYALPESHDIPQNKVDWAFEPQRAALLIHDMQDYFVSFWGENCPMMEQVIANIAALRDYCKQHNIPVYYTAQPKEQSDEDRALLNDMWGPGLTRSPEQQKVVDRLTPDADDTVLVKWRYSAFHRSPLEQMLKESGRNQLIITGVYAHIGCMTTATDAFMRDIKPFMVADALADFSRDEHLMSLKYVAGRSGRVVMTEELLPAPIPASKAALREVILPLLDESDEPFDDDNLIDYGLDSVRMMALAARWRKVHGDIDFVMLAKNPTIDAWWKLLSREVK
Method in brief: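 The test compound was held at 2 μM and purified protein was titrated in. Buffer was 50 mM HEPES pH 8.0, 150 mM NaCl, 1 mM TCEP, with 10 min preincubation at RT. Anisotropy was read at 21°C (ex 315 nm, em 437 nm, 10 nm slits), G-factor corrected, in triplicate. Apparent KD came from a one-site total-binding fit.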

[2] = molecular target: T2, EntB variant R196A (Escherichia coli, UniProt P0ADI4, R196A); test: Fluorescence anisotropy binding assay, EntB R196A; details: EntB R196A titrated into 2.00 μM 2,3‐DHB; apparent K D not determinable (no saturation)
T2 sequence (P0ADI4 1-285 R196A): T1 sequence (P0ADI4 1-285) with R196A

[3] = molecular target: T3, wild‐type EntB isochorismatase (Escherichia coli, UniProt P0ADI4); test: EntB‐LDH coupled isochorismatase activity assay, wild-type EntB; assay type: biochemical; details: for Isochorismate apparent K m / V max: 0.1 μM EntB
T3 sequence (P0ADI4 1-285): T1 sequence (P0ADI4 1-285)
Method in brief: (§1)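 His-tagged EntB (pCA24N, E. coli AG-1, IMAC-purified) at 0.10 μM was preincubated 10 min at RT with 1.50 unit/mL LDH and 350 μM NADH in 50 mM HEPES pH 8.0, 150 mM NaCl, 1 mM TCEP. Substrate was a ~3:2 chorismate:isochorismate mix made with EntC and 5 mM MgCl2 on ice for 20 min, then filtered. It was added at 6.2–73.9 μM, and OD340 loss was followed at 21°C. Test compound was at 0, 100, 250 or 400 μM. Km and Vmax came from Michaelis–Menten fits, and Ki from an Eadie–Hofstee slope replot.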

[4] = molecular target: T4, EntB R196A isochorismatase (Escherichia coli, UniProt P0ADI4, R196A); test: EntB‐LDH coupled isochorismatase activity assay, EntB R196A; assay type: biochemical
T4 sequence (P0ADI4 1-285 R196A): T1 sequence (P0ADI4 1-285) with R196A
Method in brief: as §1

[5] = molecular target: T5, EntB‐driven EntC reaction (Escherichia coli, UniProt P0ADI4); test: Isothermal titration microcalorimetry of the EntC–EntB coupled reaction; assay type: biochemical; details: 313 nM EntC, 1293 nM EntB, 0, 250, 500 μM DHB, 30°C
T5 sequence (P0ADI4 1-285): T1 sequence (P0ADI4 1-285)
Method in brief: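 The sample cell held 313 nM EntC with or without EntB (162–2587 nM). Two injections of 79 μM chorismate were given 10 min apart, stirring at 300 RPM. Integrated heats were corrected for buffer injection and chorismate dilution heats.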

[6] = tested on: EntB; details: compared with 2,5‐DHB and 3,5‐DHB; ref Khalil & Pawelek, 2009; cited from earlier work

Structure (SMILES): O=C(O)c1cccc(O)c1O [2,3‐DHB, 2,3‐dihydroxybenzoic acid]
- Kd [1]: 8.95 µM
- affinity relative to wild‐type EntB [2]: much lower affinity than wild‐type EntB
- IC50 [3]: 360 µM
- Isochorismate apparent K m ([3]; 100 μM 2,3‐DHB): 16.24 ± 1.57 µM
- V max ([3]; 100 μM 2,3‐DHB): 5.25 ± 0.17 µM/min
- Isochorismate apparent K m ([3]; 250 μM 2,3‐DHB): 22.12 ± 3.25 µM
- V max ([3]; 250 μM 2,3‐DHB): 4.99 ± 0.52 µM/min
- Isochorismate apparent K m ([3]; 400 μM 2,3‐DHB): 32.55 ± 0.23 µM
- V max ([3]; 400 μM 2,3‐DHB): 5.33 ± 0.05 µM/min
- mode of inhibition ([3]; Eadie–Hofstee plot, linear fits converge at the ordinate): competitive inhibition
- IC50 [4]: 692 µM
- effect on heat evolution (integrated reaction heats) [5]: suppression of integrated reaction heats; also recorded: heat evolution decreased in a DHB‐dependent manner
- quenching of EntB intrinsic fluorescence [6]: able to specifically quench EntB fluorescence; also recorded: most strongly quenched
